Assay results gathered from unrelated publications.
Each line is one published result; the experiments were not run side by side.

Structure (SMILES)	host	medium	route	dose	setting	endpoint	result
Cc1nc2ccc(OCc3ccc(C(F)(F)F)cc3)cc2[nH]1	male BALB/c mouse	plasma	oral	10 mg/kg	–	MRT(0-inf)	4.04 h
CCOC(=O)c1c(NC(=O)CNC(C)C)sc2c1CCCCC2	male mouse	plasma	intraperitoneal	5 mg/kg	single dose	MRT(0-inf)	1.79 h
C[C@@H]1COCCN1c1cc(=O)n2c(n1)N(Cc1cncc(Cl)c1)[C@H](C(F)(F)F)CC2	C57BL/6 mouse	plasma	intraperitoneal	10 mg/kg	single dose	MRT(0-t)	0.45 h
CC[C@H](C)[C@H](NC(=O)[C@H](CCC(=O)O)NC(=O)[C@H](CCC(=O)O)NC(=O)[C@@H]1CCCN1C(=O)[C@H](CO)NC(=O)[C@H](C)NC(=O)[C@H](CC(=O)O)NC(=O)[C@H](CCC(=O)O)NC(=O)[C@H](CCC(=O)O)NC(=O)[C@@H]1CCCN1C(=O)[C@H](CCCCNC(=O)COCCOCCNC(=O)COCCOCCNC(=O)CC[C@H](NC(=O)CCCCCCCCCCCCCCCCC(=O)O)C(=O)O)NC(=O)[C@H](C)NC(=O)[C@@H]1CCCN1C(=O)[C@H](C)NC(=O)CC(C)C)C(=O)N[C@@H](CCC(N)=O)C(=O)N[C@@H](CCCNC(=N)N)C(=O)N[C@@H](Cc1ccc(O)cc1)C(=O)N[C@@H](Cc1ccc(O)cc1)C(=O)N[C@H](C(=O)N[C@@H](CO)C(=O)N[C@@H](CC(C)C)C(=O)N[C@@H](CCCNC(=N)N)C(=O)N[C@@H](Cc1c[nH]cn1)C(=O)N[C@@H](Cc1ccc(O)cc1)C(=O)N[C@@H](Cc1ccc(O)cc1)C(=O)N[C@@H](CC(N)=O)C(=O)N[C@@H](Cc1c[nH]c2ccccc12)C(=O)N[C@@H](CC(C)C)C(=O)N[C@H](C(=O)N[C@@H](CCCNC(=N)N)C(=O)N[C@@H](CCC(N)=O)C(=O)N[C@@H](CCCNC(=N)N)C(=O)N[C@@H](Cc1ccc(O)cc1)C(N)=O)[C@@H](C)O)C(C)C	male NMRI mouse	plasma	subcutaneous	30 nmol/kg	single dose	MRT	18 h
O=C1CCC(N2Cc3cc(C4CCN(Cc5ccccc5)CC4)ccc3C2=O)C(=O)N1 (stereo not shown)	male CD-1 mouse	plasma	intravenous	1 mg/kg	–	MRT(0-inf)	3.34 h
Cc1ccc(CCC(=O)Nc2nnc(S(N)(=O)=O)s2)cc1	male BALB/c mouse	plasma	oral	20 mg/kg	–	MRT	3.74 h
COC1=CC(c2ccc[nH]2)=N/C1=C\c1[nH]c(Cc2ccc(OC(F)(F)F)cc2)cc1Cc1ccc(OC(F)(F)F)cc1	male CD-1 mouse	liver	oral	40 mg/kg	single dose	MRT(0-t)	22.2 h
CCOC(=O)C1=C(CN2CCC[C@@H]2C(=O)Nc2ccc(B(O)O)cc2)NC(c2nccs2)=N[C@H]1c1ccc(F)cc1Br	CD-1 mouse	plasma	oral	10 mg/kg	–	MRT(0-inf)	1 h
COC1=CC(c2ccc[nH]2)=N/C1=C\c1cc(Cc2ccc(OC(F)(F)F)cc2)c(C)[nH]1.Cl	male CD-1 mouse	plasma	oral	40 mg/kg	single dose	MRT(0-t)	34.4 h
OCc1nc2ccc(NCc3ccc(C(F)(F)F)cc3)cc2[nH]1	male BALB/c mouse	plasma	intravenous	1 mg/kg	–	MRT(0-inf)	1.1 h
